Results on 24 molecules are retold here after ChEMBL document CHEMBL1123155, “Synthesis and inhibition of human acrosin and trypsin and acute toxicity of aryl 4-guanidinobenzoates” (J Med Chem, 1986).

One data set concerns the target Acrosin (Homo sapiens, UniProt P10323). In words: Inhibition of human acrosin and control activity being 11.3 umol/min/mg. The note with it: read-out: I50.
The target of a further data set is Serine protease 1 (Homo sapiens, UniProt P07477). In words: Inhibition of human trypsin and the control activity being 7.3 umol/min/mg. The note with it: read-out: I50.
Serine protease 1, sequence (P07477 whole entry): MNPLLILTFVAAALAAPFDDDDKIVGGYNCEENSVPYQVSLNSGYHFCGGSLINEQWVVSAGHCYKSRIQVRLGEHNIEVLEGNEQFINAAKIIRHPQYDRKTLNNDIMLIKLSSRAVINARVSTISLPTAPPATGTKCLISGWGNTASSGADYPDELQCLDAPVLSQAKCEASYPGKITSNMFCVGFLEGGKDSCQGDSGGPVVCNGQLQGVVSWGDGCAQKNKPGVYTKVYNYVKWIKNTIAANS
Data set [1] is described as follows: Lethal dose that produces death in 50% of mice within 24 hr after acute treatment. In kind it is toxicity, organism-based. The note with it: mouse, in vivo. Summed up: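 Mature male Swiss Webster albino mice, minimum body weight 25 g; compounds suspended in 5% gum acacia and given as a single intraperitoneal injection at 0.1 mL/10 g body weight. Deaths scored within 24 h. LD50 taken from dose-response curves by the Litchfield and Wilcoxon method, with 95% confidence limits.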

The structures appear in SMILES notation.

Usually LD50 stands for the dose expected to kill half of the subjects tested. A higher LD50 goes with a less toxic substance.

Acrosin, sequence (P10323 20-42 limits assumed): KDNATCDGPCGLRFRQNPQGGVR
Acrosin, sequence (P10323 43-343 limits assumed): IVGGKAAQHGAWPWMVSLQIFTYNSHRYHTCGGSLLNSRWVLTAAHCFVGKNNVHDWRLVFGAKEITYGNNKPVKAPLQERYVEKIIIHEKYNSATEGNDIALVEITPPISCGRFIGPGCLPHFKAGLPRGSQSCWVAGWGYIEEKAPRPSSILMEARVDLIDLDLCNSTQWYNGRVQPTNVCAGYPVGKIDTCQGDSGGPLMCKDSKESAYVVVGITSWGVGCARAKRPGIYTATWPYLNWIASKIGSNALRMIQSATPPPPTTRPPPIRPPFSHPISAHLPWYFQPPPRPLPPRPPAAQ

For `CC(C)(C)c1ccc(OC(=O)c2ccc(NC(=N)N)cc2)cc1`, the results for the IC50 at Acrosin and at Serine protease 1 were 28.5 nM and 17.1 nM, respectively.
As for `CCCCOc1ccc(OC(=O)c2ccc(NC(=N)N)cc2)cc1`, the IC50 was 11.4 nM on Acrosin and 22.3 nM on Serine protease 1.
The corresponding values for `COc1ccc(OC(=O)c2ccc(NC(=N)N)cc2)cc1` are 16.3 nM and 19 nM.
The matching figures for `COc1ccccc1OC(=O)c1ccc(NC(=N)N)cc1`: 27.3 nM and 87.6 nM.
In data set [1], `COC(=O)c1ccccc1OC(=O)c1ccc(NC(=N)N)cc1` had an LD50 at 24 h of 750 mg/kg. Further, the IC50 turned out to be 12.9 nM on Acrosin and 65 nM on Serine protease 1.
Turning to `CC(C)c1ccc(OC(=O)c2ccc(NC(=N)N)cc2)cc1`, the IC50 worked out at 6.6 nM on Acrosin and 17.2 nM at Serine protease 1.
In turn, `Cc1ccc(C(C)C)c(OC(=O)c2ccc(NC(=N)N)cc2)c1.Cc1ccc(S(=O)(=O)O)cc1` returned an LD50 at 24 h in data set [1] greater than 2000 mg/kg. Besides, the IC50 on Acrosin amounted to 300 nM; at Serine protease 1 it was 500 nM.
`C=CCc1ccc(OC(=O)c2ccc(NC(=N)N)cc2)c(OC)c1` registered a median lethal dose (LD50) at 24 h in data set [1] of 870 mg/kg. Further, the IC50 on Acrosin is 13.7 nM; on Serine protease 1 it was 8.4 nM.
Regarding `N=C(N)Nc1ccc(C(=O)Oc2ccccc2)cc1`, the figures for the IC50 at Acrosin and at Serine protease 1 were 5.6 nM and 23.4 nM, respectively.
The matching figures for `N=C(N)Nc1ccc(C(=O)Oc2cccc(C(F)(F)F)c2)cc1`: 38.5 nM and 92.2 nM.
The corresponding values for `Cc1ccc(OC(=O)c2ccc(NC(=N)N)cc2)cc1` are 3.3 nM and 19.5 nM.
The corresponding values for `N#Cc1ccc(OC(=O)c2ccc(NC(=N)N)cc2)cc1` are 1.2 nM and 1.6 nM.
On to `N=C(N)Nc1ccc(C(=O)Oc2ccc(C(F)(F)F)cc2)cc1`, for which the IC50 on Acrosin is 33 nM; at Serine protease 1, 16.4 nM.
For the molecule `N=C(N)Nc1ccc(C(=O)Oc2ccc(Cl)cc2)cc1`, the IC50 at Acrosin was 3 nM; on Serine protease 1 it was 8.2 nM.
Regarding `COc1cccc(OC(=O)c2ccc(NC(=N)N)cc2)c1`, the IC50 at Acrosin was 17.6 nM; at Serine protease 1, 16.5 nM.
Consider `N=C(N)Nc1ccc(C(=O)Oc2ccc(Br)cc2)cc1`, for which the IC50 amounted to 3.5 nM at Acrosin and 3.9 nM on Serine protease 1.
`CCCCCCc1ccc(OC(=O)c2ccc(NC(=N)N)cc2)cc1O` returned an LD50 at 24 h in data set [1] of 620 mg/kg. Besides, the IC50 at Acrosin came to 99.7 nM; on Serine protease 1, 18.5 nM.
Consider `CC(=O)Nc1ccc(OC(=O)c2ccc(NC(=N)N)cc2)cc1.Cl`, for which the LD50 at 24 h in data set [1] was 850 mg/kg. The IC50 at Acrosin amounted to 8 nM; on Serine protease 1, 23.7 nM.
The corresponding values for `CCOC(=O)c1ccc(OC(=O)c2ccc(NC(=N)N)cc2)cc1.Cl` are 300 mg/kg, 9.3 nM and 1.6 nM.
For the molecule `COC(=O)c1cccc(OC(=O)c2ccc(NC(=N)N)cc2)c1`, the IC50 on Acrosin worked out at 5.4 nM; at Serine protease 1, 27.1 nM.
The corresponding values for `N#Cc1cccc(OC(=O)c2ccc(NC(=N)N)cc2)c1` are 7.2 nM and 3.8 nM.
`Cl.N=C(N)Nc1ccc(C(=O)Oc2cccc3cccnc23)cc1`: in data set [1], the 50% lethal dose (LD50) at 24 h was 240 mg/kg. Also, the IC50 at Acrosin was found to be 19.8 nM; at Serine protease 1, 27.7 nM.
For `Cl.N=C(N)Nc1ccc(C(=O)Oc2ccccc2C(N)=O)cc1`, the LD50 at 24 h in data set [1] was greater than 1000 mg/kg. Moreover, the IC50 on Acrosin and at Serine protease 1 was 300 nM throughout.
As for `COC(=O)c1ccc(OC(=O)c2ccc(NC(=N)N)cc2)cc1.Cl`, the LD50 at 24 h in data set [1] amounted to 235 mg/kg. Also, the IC50 was 0.67 nM on Acrosin and 1.5 nM at Serine protease 1.
